Test results published in ChEMBL document CHEMBL3992553, “New nitrofurans amenable by isocyanide multicomponent chemistry are active against multidrug-resistant and poly-resistant Mycobacterium tuberculosis” (Bioorg Med Chem, 2017).
Converted amounts (≈) assume the structure as drawn.

Test system: Pseudomonas aeruginosa
Experiment: Antibacterial activity against Pseudomonas aeruginosa PA7 DSM 24068 after 18 hrs
Type: functional
Settings: PA7 DSM 24068, 18 h
How it was run: (§1)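 Broth microdilution MIC. Gram-negatives grown overnight at 37 °C in Müller-Hinton broth + 1% glucose, pH 7.2; Gram-positives in trypticase soy broth with yeast extract, pH 7.2. Inoculum 5×10^5 cfu/mL final. Serial dilutions from 100 µM down to 0.2 µM, DMSO ≤1%. 18 h at 37 °C, moist; OD600. MIC = lowest concentration completely suppressing growth.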

Question: With `NCC[C@H](O)C(=O)N[C@@H]1C[C@H](N)[C@@H](O[C@H]2O[C@H](CN)[C@@H](O)[C@H](O)[C@H]2O)[C@H](O)[C@H]1O[C@H]1O[C@H](CO)[C@@H](O)[C@H](N)[C@H]1O` [AMIKACIN] as the compound, how does the EC50 read?
Answer: 3.8 mg/L

Question: What about the MIC of the same compound?
Answer: 4.5 mg/L

Question: For `CC1(C(=O)NC2CCCCC2)CN(S(C)(=O)=O)CC(=O)N1/N=C/c1ccc([N+](=O)[O-])o1` (centres undefined), which EC50 is on record?
Answer: > 100 µM

Question: And the MIC?
Answer: > 100 µM

Question: Which EC50 does the source give for `CC(C)(C)NC(=O)C1(C)COCC(=O)N1/N=C/c1ccc([N+](=O)[O-])o1` (centres undefined) here?
Answer: > 100 µM

Question: And the MIC?
Answer: > 100 µM

Test system: Enterococcus faecium
Experiment: Antibacterial activity against Enterococcus faecium DSM 20477 after 18 hrs
Type: functional
Settings: DSM 20477, 18 h
How it was run: as §1

Question: Which MIC does the source give for `CC1(C(=O)NCc2ccccc2)CCCC(=O)N1/N=C/c1ccc([N+](=O)[O-])o1` (centres undefined) here?
Answer: > 100 µM

Question: `CC1(C(=O)NC2CCCCC2)CCC(=O)N1/N=C/c1ccc([N+](=O)[O-])o1` (centres undefined) was tested. Which MIC did it give?
Answer: > 100 µM

Question: With `CC1(C(=O)NC2CCCCC2)CN(S(C)(=O)=O)CC(=O)N1/N=C/c1ccc([N+](=O)[O-])o1` (centres undefined) as the compound, how does the EC50 read?
Answer: > 100 µM

Question: What about the MIC of the same compound?
Answer: > 100 µM

Question: With `CC(C)(C)NC(=O)C1(C)COCC(=O)N1/N=C/c1ccc([N+](=O)[O-])o1` (centres undefined) as the compound, how does the EC50 read?
Answer: > 100 µM

Question: And the MIC?
Answer: > 100 µM

Test system: Escherichia coli
Experiment: Antibacterial activity against Escherichia coli DSM 1116 after 18 hrs
Type: functional
Settings: DSM 1116, 18 h
How it was run: as §1

Question: What does the source list for `CC1(C(=O)NC2CCCCC2)CN(S(C)(=O)=O)CC(=O)N1/N=C/c1ccc([N+](=O)[O-])o1` (centres undefined)?
Answer: EC50: > 100 µM; MIC: > 100 µM

Question: `CC(C)(C)NC(=O)C1(C)COCC(=O)N1/N=C/c1ccc([N+](=O)[O-])o1` (centres undefined) was tested. Which EC50 did it give?
Answer: > 100 µM

Question: What about the MIC of the same compound?
Answer: > 100 µM

Test system: Mycobacterium tuberculosis
Experiment: Antimycobacterial activity against Mycobacterium tuberculosis H37Rv after 7 days by REMA
Type: functional
Settings: 168 h
How it was run: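 REMA. 3-week H37Rv culture (2nd generation on Löwenstein–Jensen) vortexed with glass beads, set to 1.0 McFarland in 7H9, diluted 20-fold in 7H9 + OADC. 2-fold dilutions, final 1.6–400 µg/mL, 200 µL wells. 7 days at 35 °C, then resazurin 18 h. Fluorescence ex 520/em 590. MIC where signal plateaued or matched the 1% population control (t test).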

Question: `CC1(C(=O)NCc2ccccc2)CCCC(=O)N1/N=C/c1ccc([N+](=O)[O-])o1` (centres undefined) was tested. Which MIC did it give?
Answer: 65 µM (≈ 25 µg/mL)

Question: `CC1(C(=O)NC2CCCCC2)CCC(=O)N1/N=C/c1ccc([N+](=O)[O-])o1` (centres undefined) was tested. Which MIC did it give?
Answer: 70 µM (≈ 25.4 µg/mL)

Question: How did the MIC turn out when `CC1(C(=O)NC2CCCCC2)CN(S(C)(=O)=O)CC(=O)N1/N=C/c1ccc([N+](=O)[O-])o1` (centres undefined) was run?
Answer: 55 µM (≈ 25.1 µg/mL)

Question: For `CC(C)(C)NC(=O)C1(C)COCC(=O)N1/N=C/c1ccc([N+](=O)[O-])o1` (centres undefined), which MIC is on record?
Answer: > 100 µM

Test system: Staphylococcus aureus
Experiment: Antibacterial activity against methicillin-resistant Staphylococcus aureus DSM 11822 after 18 hrs
Type: functional
Settings: DSM 11822, 18 h
How it was run: as §1

Question: `CC1(C(=O)NCc2ccccc2)CCCC(=O)N1/N=C/c1ccc([N+](=O)[O-])o1` (centres undefined) was tested. Which MIC did it give?
Answer: 100 µM (≈ 38.4 µg/mL)

Question: `CC1(C(=O)NC2CCCCC2)CCC(=O)N1/N=C/c1ccc([N+](=O)[O-])o1` (centres undefined) was tested. Which MIC did it give?
Answer: > 100 µM

Question: How did the MIC turn out when `CC1(C(=O)NC2CCCCC2)CN(S(C)(=O)=O)CC(=O)N1/N=C/c1ccc([N+](=O)[O-])o1` (centres undefined) was run?
Answer: > 100 µM

Question: How did the MIC turn out when `CC(C)(C)NC(=O)C1(C)COCC(=O)N1/N=C/c1ccc([N+](=O)[O-])o1` (centres undefined) was run?
Answer: > 100 µM

Test system: Escherichia coli
Experiment: Growth inhibition of Escherichia coli DSM 1116 at 100 uM after 18 hrs relative to control
Type: functional
Settings: DSM 1116, 18 h, read-out: GI
How it was run: (§2)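 Gram-negative culture grown overnight at 37 °C in Müller-Hinton broth + 1% glucose, pH 7.2, then tested at 5×10^5 cfu/mL final. Compound at 100 µM from DMSO stock, DMSO ≤1%. Incubated 18 h at 37 °C under moist conditions. OD600 read; value reported as % growth inhibition.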

Question: Which inhibition of growth at 100 µM does the source give for `CC1(C(=O)NCc2ccccc2)CCCC(=O)N1/N=C/c1ccc([N+](=O)[O-])o1` (centres undefined) here?
Answer: 87%

Question: Which inhibition of growth at 100 µM does the source give for `CC1(C(=O)NC2CCCCC2)CCC(=O)N1/N=C/c1ccc([N+](=O)[O-])o1` (centres undefined) here?
Answer: 85%

Test system: Pseudomonas aeruginosa
Experiment: Growth inhibition of Pseudomonas aeruginosa PA7 DSM 24068 at 100 uM after 18 hrs relative to control
Type: functional
Settings: PA7 DSM 24068, 18 h, read-out: GI
How it was run: as §2

Question: `CC1(C(=O)NCc2ccccc2)CCCC(=O)N1/N=C/c1ccc([N+](=O)[O-])o1` (centres undefined) was tested. Which inhibition of growth at 100 µM did it give?
Answer: 85%

Question: Which inhibition of growth at 100 µM does the source give for `CC1(C(=O)NC2CCCCC2)CCC(=O)N1/N=C/c1ccc([N+](=O)[O-])o1` (centres undefined) here?
Answer: 90%

Test system: Klebsiella pneumoniae
Experiment: Antibacterial activity against Klebsiella pneumoniae DSM 11678 after 18 hrs
Type: functional
Settings: DSM 11678, 18 h
How it was run: as §1

Question: Which results are given for `CC1(C(=O)NC2CCCCC2)CN(S(C)(=O)=O)CC(=O)N1/N=C/c1ccc([N+](=O)[O-])o1` (centres undefined)?
Answer: EC50: > 100 µM; MIC: > 100 µM

Question: For `CC(C)(C)NC(=O)C1(C)COCC(=O)N1/N=C/c1ccc([N+](=O)[O-])o1` (centres undefined), which EC50 is on record?
Answer: > 100 µM

Question: What about the MIC of the same compound?
Answer: > 100 µM

Test system: Staphylococcus aureus
Experiment: Antibacterial activity against methicillin-resistant Staphylococcus aureus RKI 11-02670 after 18 hrs
Type: functional
Settings: RKI 11-02670, 18 h
How it was run: as §1

Question: Which EC50 does the source give for `CC1(C(=O)NCc2ccccc2)CCCC(=O)N1/N=C/c1ccc([N+](=O)[O-])o1` (centres undefined) here?
Answer: 75 µM

Question: And the MIC?
Answer: 100 µM (≈ 38.4 µg/mL)

Question: How did the EC50 turn out when `CC1(C(=O)NC2CCCCC2)CCC(=O)N1/N=C/c1ccc([N+](=O)[O-])o1` (centres undefined) was run?
Answer: 79 µM

Question: And the MIC?
Answer: ≥ 100 µM

Question: With `CC1(C(=O)NC2CCCCC2)CN(S(C)(=O)=O)CC(=O)N1/N=C/c1ccc([N+](=O)[O-])o1` (centres undefined) as the compound, how does the EC50 read?
Answer: 35.7 µM

Question: What about the MIC of the same compound?
Answer: > 100 µM

Question: `CC(C)(C)NC(=O)C1(C)COCC(=O)N1/N=C/c1ccc([N+](=O)[O-])o1` (centres undefined) was tested. Which EC50 did it give?
Answer: 50 µM

Question: And the MIC?
Answer: > 100 µM

Test system: Acinetobacter baumannii
Experiment: Antibacterial activity against Acinetobacter baumannii DSM 30007 after 18 hrs
Type: functional
Settings: DSM 30007, 18 h
How it was run: as §1

Question: What does the source list for `CC1(C(=O)NC2CCCCC2)CN(S(C)(=O)=O)CC(=O)N1/N=C/c1ccc([N+](=O)[O-])o1` (centres undefined)?
Answer: EC50: > 100 µM; MIC: > 100 µM

Question: What does the source list for `CC(C)(C)NC(=O)C1(C)COCC(=O)N1/N=C/c1ccc([N+](=O)[O-])o1` (centres undefined)?
Answer: EC50: > 100 µM; MIC: > 100 µM
